Results from ChEMBL document CHEMBL1127788, “Iodinated 2-aminotetralins and 3-amino-1-benzopyrans: ligands for dopamine D2 and D3 receptors” (J Med Chem, 1994).

Tests used:
[1] = target: T1, D(2) dopamine receptor (Homo sapiens, UniProt P14416); assay: Tested for the inhibitory activity against Dopamine D2 receptor in infected Sf9 cells; type: cell-based
Method in brief: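 Membranes from Sf9 cells infected with AcMNPVrD2 baculovirus (non-G-protein coupled, low-affinity D2). Drugs up to 10^-5 M displace 0.1 nM [125I]-NCQ298 in 50 mM Tris pH 7.4, 120 mM NaCl, protease inhibitors, BSA 1 mg/mL. Incubation 30 min at 37 °C, filtration, gamma counting. Nonspecific binding with 10 μM (+)-butaclamol or 1 μM 7-OH-DPAT. Ki by nonlinear least-squares fitting.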

[2] = target: T1, D(2) dopamine receptor; assay: Tested for the inhibitory activity against D2H (high-affinity states) receptor in infected HEK 293 cells.; type: cell-based, HEK293
Method in brief: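 Competition binding on membranes of HEK293 cells expressing dopamine D2 receptors in high-affinity (G-protein coupled) states. Radioligand [125I]-R-(+)-trans-7-OH-PIPAT. […] Ki from iterative nonlinear least-squares curve fitting.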

[3] = target: T2, Sigma non-opioid intracellular receptor 1 (Rattus norvegicus, UniProt Q9R0C9); assay: Tested for the inhibitory activity against sigma receptor rat cerebellar
T2 sequence (Q9R0C9 whole entry): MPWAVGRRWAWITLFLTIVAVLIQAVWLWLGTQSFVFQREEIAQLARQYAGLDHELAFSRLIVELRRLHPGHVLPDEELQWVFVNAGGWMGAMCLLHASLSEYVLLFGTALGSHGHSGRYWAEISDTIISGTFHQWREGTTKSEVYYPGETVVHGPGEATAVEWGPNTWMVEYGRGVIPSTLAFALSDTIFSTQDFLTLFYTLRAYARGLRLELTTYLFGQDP
Method in brief: (§1)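 Rat cerebellar homogenate (65–75 μg) with 0.3–0.5 nM [125I]-S-(-)-trans-7-OH-PIPAT plus 15 nM spiperone and varying inhibitor, 20 min at 25 °C. Nonspecific binding: 10 μM haloperidol. Vacuum filtration through PEI-presoaked glass fiber filters, washed with ice-cold 50 mM Tris-HCl pH 7.4.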

[4] = target: T3, 5-hydroxytryptamine receptor 1A (Rattus norvegicus, UniProt P19327); assay: Tested for the inhibitory activity against 5-hydroxytryptamine 1A receptor in rat hippocampal; type: tissue-based, Hippocampus
T3 sequence (P19327 whole entry): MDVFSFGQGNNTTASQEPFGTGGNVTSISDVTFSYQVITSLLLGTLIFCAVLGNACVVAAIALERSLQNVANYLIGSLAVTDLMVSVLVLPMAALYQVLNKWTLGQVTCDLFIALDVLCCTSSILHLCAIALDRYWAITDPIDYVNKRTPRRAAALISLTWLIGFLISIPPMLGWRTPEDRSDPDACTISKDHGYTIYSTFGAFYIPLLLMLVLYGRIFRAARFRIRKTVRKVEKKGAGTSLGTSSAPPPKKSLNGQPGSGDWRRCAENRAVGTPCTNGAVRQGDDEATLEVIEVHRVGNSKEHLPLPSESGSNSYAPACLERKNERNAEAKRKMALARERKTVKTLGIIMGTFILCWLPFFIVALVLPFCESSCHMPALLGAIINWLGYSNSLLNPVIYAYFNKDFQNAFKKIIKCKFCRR
Method in brief: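 Rat hippocampal homogenate in ice-cold 50 mM Tris-HCl pH 7.4, spun at 20000g for 20 min. Pellet lysed in water, preincubated at 37 °C to remove endogenous serotonin, then resuspended in Tris with 2 mM MgCl2. Nonspecific binding: 10 μM 5-HT. Filtration, γ counting, Ki by LIGAND fit.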

[5] = target: D(3) dopamine receptor (Homo sapiens, UniProt P35462); assay: Tested for the inhibitory activity against Dopamine D3 receptor in infected Sf9 cells; type: cell-based
D(3) dopamine receptor, sequence (P35462 whole entry): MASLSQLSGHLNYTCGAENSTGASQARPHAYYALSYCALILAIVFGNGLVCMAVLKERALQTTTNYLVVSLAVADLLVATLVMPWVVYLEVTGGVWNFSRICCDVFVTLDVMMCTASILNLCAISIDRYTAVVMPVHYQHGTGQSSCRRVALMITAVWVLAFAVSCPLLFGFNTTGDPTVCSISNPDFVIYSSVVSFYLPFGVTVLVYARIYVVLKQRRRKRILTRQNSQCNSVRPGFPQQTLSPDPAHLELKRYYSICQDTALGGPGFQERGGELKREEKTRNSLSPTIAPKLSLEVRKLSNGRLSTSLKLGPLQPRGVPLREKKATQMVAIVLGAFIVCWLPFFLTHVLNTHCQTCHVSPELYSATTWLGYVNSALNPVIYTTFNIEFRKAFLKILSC
Method in brief: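 Membranes from Sf9 cells infected with AcMNPVrD3, in 50 mM Tris pH 7.4 with 120 mM NaCl, protease inhibitors and BSA 1 mg/mL. Nonspecific binding: 10 μM (+)butaclamol or 1 μM 7-OH-DPAT. Filtration onto PEI-soaked glass fiber, γ counting, LIGAND nonlinear fit.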

[6] = target: T2, Sigma non-opioid intracellular receptor 1; assay: tested for the inhibitory activity against sigma receptor rat cerebellar; method in brief: as §1

T1 sequence (P14416 whole entry): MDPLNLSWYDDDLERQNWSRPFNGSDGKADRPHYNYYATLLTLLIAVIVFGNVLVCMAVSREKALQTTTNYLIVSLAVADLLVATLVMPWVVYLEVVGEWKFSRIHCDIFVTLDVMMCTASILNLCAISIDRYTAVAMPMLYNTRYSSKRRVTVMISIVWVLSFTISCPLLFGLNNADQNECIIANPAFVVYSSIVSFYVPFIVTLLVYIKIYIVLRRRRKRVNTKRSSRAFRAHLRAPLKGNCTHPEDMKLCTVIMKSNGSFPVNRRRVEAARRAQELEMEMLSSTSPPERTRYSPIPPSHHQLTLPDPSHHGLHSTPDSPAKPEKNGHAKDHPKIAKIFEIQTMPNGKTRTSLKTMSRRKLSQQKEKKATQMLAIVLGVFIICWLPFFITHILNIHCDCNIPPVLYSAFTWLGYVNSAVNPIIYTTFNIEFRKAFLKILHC

Row | Ki [6] [nM] | Compound | Ki [1] [nM] | Ki [2] [nM] | Ki [3] [nM] | Ki [4] [nM] | Ki [5] [nM]
1 |  | CCCN(C/C=C/I)C1CCc2ccc(O)cc2C1 (centres undefined) | 265 | 6.6 | 3.2 |  | 
2 |  | CCCN(C/C=C/I)C1COc2c(O)cccc2C1 (centres undefined) | > 5000 |  | 492 | 1270 | 31.4
3 |  | CCCN(C/C=C/I)C1COc2ccc(O)cc2C1 (centres undefined) | 784 |  | > 10000 | 619 | 6.69
4 |  | CCCN(C/C=C/I)C1CCc2c(O)cccc2C1 (centres undefined) | 324 | 3.6 | 1240 | 47.9 | 0.99
5 |  | CCCN(CCC)C1CCc2ccc(O)cc2C1 (centres undefined) |  |  | 23.2 |  | 
6 | 1.68 | Oc1ccc2c(c1)CC(NC/C=C/I)CC2 (centres undefined) |  |  |  |  | 30.2
7 |  | CCCN(C/C=C/I)C1CCc2cc(O)ccc2C1 (centres undefined) | 547 | 9.7 | 28.4 | 297 | 2.2
